# Laboratory results from ChEMBL document CHEMBL1134346, “Labeling and evaluation of N-[11C]methylated quinoline-2-carboxamides as potential radioligands for visualization of peripheral benzodiazepine receptors” (J Med Chem, 2001).
# Tests used:
# Rattus norvegicus [1] = species: Rattus norvegicus; assay: Tissue (blood) concentration of radioactivity at 30 min post-injection into Albino male CD rats with vehicle.; type: ADME, organism-based; details: in vivo, 0.5 h
# Outline: (§1)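 Separate groups of five rats received tail-vein PK 11195 (1.4-1.6 mg; 5 mg/kg) in 30 µL DMSO:EtOH 1:1, or vehicle alone, immediately before iv radioligand (90-170 µCi in saline, 0.9-1 Ci/µmol). Rats were decapitated at 30 min and tissues gamma-counted; values are %I.D./g.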
# Rattus norvegicus [2] = species: Rattus norvegicus; assay: Tissue (cerebellum) distribution in Albino male CD rats after 60 minutes expressed as percent of injected dose per gram of organ.; type: ADME, organism-based; details: in vivo, 1 h
# Outline: (§2)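 Radioligand given in saline into tail vein of male albino CD rats (225-250 g); 100-200 µCi per animal, 1-2 Ci/µmol at injection depending on radioligand. Three rats per time point were decapitated under light ether anaesthesia. Blood, plasma, brain regions and washed organs were weighed and gamma-counted. Uptake is %I.D./g tissue, mean ± SD.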
# Rattus norvegicus [3] = species: Rattus norvegicus; assay: Tissue (spleen) concentration of radioactivity at 30 min post-injection into Albino male CD rats with vehicle.; type: ADME, organism-based; details: in vivo, 0.5 h
# Outline: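 Blocking study in male albino CD rats, five per group. Immediately before the 11C radioligand (in saline, i.v. tail vein), rats received 30 µL tail-vein PK 11195 (5 mg/kg; 1.4-1.6 mg) in DMSO:EtOH 1:1, or vehicle. Rats were decapitated at 30 min. Tissues were dissected, washed, gamma-counted and weighed as in the biodistribution study. Results are %I.D./g.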
# Rattus norvegicus [4] = species: Rattus norvegicus; assay: Tissue (muscle) distribution in Albino male CD rats after 15 minutes expressed as percent of injected dose per gram of organ.; type: ADME, organism-based; details: in vivo, 0.25 h
# Outline: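 Male albino CD rats (225-250 g) received the 11C-labelled radioligand in saline by tail-vein injection. Three rats per time point were decapitated under light ether anaesthesia at 5, 15, 30, 60 or 90 min. Blood was collected heparinized and plasma separated by centrifugation. The pituitary was dissected from the brain. Lung, liver (three-lobe pieces) and right deltoid muscle were sampled, washed in cold saline, gamma-counted and weighed. Results are %I.D./g.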
# Rattus norvegicus [5] = species: Rattus norvegicus; assay: Tissue (cortex) distribution in Albino male CD rats after 30 minutes expressed as percent of injected dose per gram of organ.; type: ADME, organism-based; details: in vivo, 0.5 h; outline: as §2
# [6] = target: Translocator protein (Rattus norvegicus) (UniProt P16257); assay: Tissue (blood) concentration of radioactivity at 30 min post-injection into Albino male CD rats after pretreatment with cold PK 11195.; type: functional, tissue-based; outline: as §1
# Sequence of Translocator protein (Rattus norvegicus) (P16257 whole entry, looked up): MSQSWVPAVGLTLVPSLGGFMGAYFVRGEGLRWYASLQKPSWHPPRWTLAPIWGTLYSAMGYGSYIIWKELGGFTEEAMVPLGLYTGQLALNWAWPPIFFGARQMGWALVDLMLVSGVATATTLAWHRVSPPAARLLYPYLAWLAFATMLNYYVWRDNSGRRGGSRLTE
# Rattus norvegicus [7] = species: Rattus norvegicus; assay: Tissue (heart) distribution in Albino male CD rats after 15 minutes expressed as percent of injected dose per gram of organ.; type: ADME, organism-based; details: in vivo, 0.25 h; outline: as §2
# Rattus norvegicus [8] = species: Rattus norvegicus; assay: Tissue (heart) distribution in Albino male CD rats after 90 minutes expressed as percent of injected dose per gram of organ.; type: ADME, organism-based; details: in vivo, 1.5 h; outline: as §2
# Rattus norvegicus [9] = species: Rattus norvegicus; assay: Tissue (blood) distribution in Albino male CD rats after 60 minutes expressed as percent of injected dose per gram of organ.; type: ADME, organism-based; details: in vivo, 1 h; outline: as §2
# [10] = target: Translocator protein (Rattus norvegicus) (UniProt P16257); assay: Tissue (heart) concentration of radioactivity at 30 min post-injection into Albino male CD rats after pretreatment with cold PK 11195.; type: functional; outline: as §1
# Rattus norvegicus [11] = species: Rattus norvegicus; assay: Tissue (kidney) concentration of radioactivity at 30 min post-injection into Albino male CD rats with vehicle.; type: ADME, organism-based; details: in vivo, 0.5 h; outline: as §1
# Rattus norvegicus [12] = species: Rattus norvegicus; assay: Tissue (Muscle) distribution in Albino male CD rats after 15 minutes expressed as percent of injected dose per gram of organ.; type: ADME, organism-based; details: in vivo, 0.25 h; outline: as §2
# Rattus norvegicus [13] = species: Rattus norvegicus; assay: Tissue (blood) concentration of radioactivity at 30 min post-injection into Albino male CD rats with vehicle; type: ADME, organism-based; details: in vivo, 0.5 h; outline: as §1
I.D./g (Rattus norvegicus [1]),I.D./g (Rattus norvegicus [2]),I.D./g (Rattus norvegicus [3]),I.D./g (Rattus norvegicus [4]),I.D./g (Rattus norvegicus [5]),I.D./g [6],I.D./g (Rattus norvegicus [7]),I.D./g (Rattus norvegicus [8]),I.D./g (Rattus norvegicus [9]),I.D./g [10],I.D./g (Rattus norvegicus [11]),I.D./g (Rattus norvegicus [12]),I.D./g (Rattus norvegicus [13]),SMILES
0.03%,0.05%,0.56%,0.14%,0.07%,< 0.06%,0.8%,1.23%,0.03%,< 0.13%,0.45%,,,CCC(C)N(C)C(=O)c1nc2ccccc2c(-c2ccccc2)c1C (stereo not drawn)
,0.08%,0.26%,,0.09%,> 0.02%,2.62%,2.38%,0.06%,< 0.04%,0.19%,0.25%,0.01%,Cc1c(C(=O)N(C)Cc2ccccc2)nc2ccccc2c1-c1ccccc1
0.04%,0.07%,0.28%,0.13%,0.1%,> 0.04%,0.86%,0.58%,0.08%,< 0.11%,0.35%,,,CCC(C)N(C)C(=O)c1nc2ccccc2c(-c2ccccc2F)c1C (stereo not drawn)
